Measured values: ChEMBL document CHEMBL1155041, “Discovery of N-(2-aminophenyl)-4-[(4-pyridin-3-ylpyrimidin-2-ylamino)methyl]benzamide (MGCD0103), an orally active histone deacetylase inhibitor” (J Med Chem, 2008)
Where a name gives a salt, the structure may show the parent alone. Activity calls are given as the source filed them. The calls are words filed in the database; no cut-off is given here.

Columns and labels:
[1] = Half life in Beagle dog at 10 mg/kg, iv; type: ADME, organism-based, Canis lupus familiaris; parameters: dose 10 mg/kg, route intravenous; details: in vivo
Summary of the method: (§1)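 Female CD-1 mice, female Sprague-Dawley rats and male beagle dogs were dosed iv or orally. Vehicles: mice, 0.05-0.1 N HCl in saline for both routes. Rats, 0.02-0.1 N HCl in saline iv; for po, HCl/saline with 0.5% HPMC and 0.01% Tween-80, or 0.5% CMC in 50 mM acetate pH 4.0. Dogs, HCl/saline with 40% PEG400 iv; for po, HCl/saline ±PEG400 or 0.5% hydroxyethylcellulose in pH 4.0 acetate. Plasma was collected over time and analyzed by LC-MS/MS.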

[2] = Clearance in Beagle dog at 10 mg/kg, iv and 7 to 30 mg/kg, po; type: ADME, organism-based, Canis lupus familiaris; details: in vivo; summary of the method: as §1
[3] = tested on: HCT-116; assay: Induction of p21cip/waf1 protein expression in human HCT116 cells relative to MS275; type: functional, cell-based
[4] = biological target: T1, Histone deacetylase 11 (Homo sapiens, UniProt Q96DB2); assay: Inhibition of human recombinant HDAC11 homogeneous fluorescence release assay
T1 sequence (Q96DB2 whole entry): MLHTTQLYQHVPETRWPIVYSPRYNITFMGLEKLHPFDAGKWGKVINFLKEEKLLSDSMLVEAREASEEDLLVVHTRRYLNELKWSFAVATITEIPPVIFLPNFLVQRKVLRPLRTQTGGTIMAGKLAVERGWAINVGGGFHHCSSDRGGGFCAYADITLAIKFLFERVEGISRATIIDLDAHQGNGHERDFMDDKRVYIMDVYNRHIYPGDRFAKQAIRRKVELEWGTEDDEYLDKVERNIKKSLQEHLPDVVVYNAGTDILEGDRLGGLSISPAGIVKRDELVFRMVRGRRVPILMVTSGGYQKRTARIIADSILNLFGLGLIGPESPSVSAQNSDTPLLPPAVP
Summary of the method: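 Boc-Lys(ε-Ac)-AMC substrate then added at 37 °C, with isotype-specific substrate level and time. Trypsin 20 min at RT releases fluorophore, read ex 360/em 470 nm. IC50 from dose-response curves, 6-21 independent experiments.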

[5] = tested on: HCT-116; assay: Antiproliferative activity against human HCT116 cells after 72 hrs by MTT assay; details: HCT-116, 72 h
[6] = Tmax in Sprague-Dawley rat at 2.5 to 50 mg/kg, po; type: ADME, organism-based; parameters: dose 2.5-50 mg/kg, route oral; details: in vivo; summary of the method: as §1
[7] = Oral bioavailability in Beagle dog at 7 to 30 mg/kg; type: ADME, organism-based, Canis lupus familiaris; details: in vivo; summary of the method: as §1
[8] = Clearance in Sprague-Dawley rat at 2.5 to 5 mg/kg, iv and 2.5 to 50 mg/kg, po; type: ADME, organism-based; details: in vivo; summary of the method: as §1
[9] = tested on: Rattus norvegicus; assay: Cmax in Sprague-Dawley rat at 2.5 to 50 mg/kg, po; type: ADME, organism-based; parameters: dose 2.5-50 mg/kg, route oral; details: in vivo; summary of the method: as §1
[10] = Oral bioavailability in Sprague-Dawley rat at 2.5 to 50 mg/kg; type: ADME, organism-based; details: in vivo
Summary of the method: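 Female Sprague-Dawley rats dosed iv 2.5-5 mg/kg in 0.02-0.1 N HCl/saline. Oral doses of 2.5-50 mg/kg were given either in 0.02-0.1 N HCl/saline with 0.5% HPMC and 0.01% Tween-80, or in 0.5% CMC in 50 mM acetate pH 4.0. Plasma sampled at various time points and analysed by HPLC-MS/MS.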

[11] = tested on: A-431; assay: Antitumor activity against human A431 cells xenografted in CD1 nude mouse at 60 mg/kg/day, po; type: functional; details: read-out: TGI
Summary of the method: (§2)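 Tumors were started from about 2 million cells injected sc into the flank of female CD-1 nude mice aged 8-10 weeks, then serially passaged at least three times. About 30 mg fragments were implanted sc under anesthesia. Dosing was oral, daily, as a solution in PBS acidified with 0.1 N HCl. Tumor volume and body weight were measured three times weekly for ≥2 weeks, with 6-8 animals per group and Student's t-test.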

[12] = tested on: DU-145; assay: Antiproliferative activity against human Du145 cells after 72 hrs by MTT assay; type: functional, cell-based; details: DU-145, 72 h
Summary of the method: (§3)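 Cells (HMEC from a commercial source, others from ATCC) cultured per vendor instructions, exposed to a range of concentrations for 72 h at 37 °C, 5% CO2. MTT at 0.5 mg/mL final for 4 h, then DMF/SDS solubilization overnight, absorbance at 570 nm with 630 nm reference. OD converted to cell number via a growth curve. IC50 is the concentration giving 50% of DMSO-control cell number. At least three independent experiments.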

[13] = tested on: DU-145; assay: Antitumor activity against human DU145 cells xenografted in CD1 nude mouse at 80 mg/kg; type: functional; details: read-out: TGI; summary of the method: as §2
[14] = tested on: Mus musculus; assay: Volume of distribution in CD1 mouse at 2.5 to 15 mg/kg, iv and po; type: ADME, organism-based; parameters: dose 2.5-15 mg/kg, route oral; details: in vivo; summary of the method: as §1
[15] = tested on: A549; assay: Antitumor activity against human A549 cells xenografted in CD1 nude mouse at 60 mg/kg/day, po; type: functional; details: read-out: TGI; summary of the method: as §2
[16] = tested on: Mus musculus; assay: Cmax in CD1 mouse at 2.5 to 15 mg/kg, po; type: ADME, organism-based; parameters: dose 2.5-15 mg/kg, route oral; details: in vivo; summary of the method: as §1
[17] = Oral bioavailability in CD1 mouse at 2.5 to 15 mg/kg; type: ADME, organism-based; details: in vivo
Summary of the method: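 Female CD-1 mice dosed iv 2.5-15 mg/kg and orally 2.5-15 mg/kg. Both routes used 0.05-0.1 N HCl in saline. Plasma collected at various time points and analysed by HPLC-MS/MS. Bioavailability taken from oral versus iv exposure.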

[18] = Tmax in Beagle dog at 7 to 30 mg/kg, po; type: ADME, organism-based, Canis lupus familiaris; parameters: dose 7-30 mg/kg, route oral; details: in vivo; summary of the method: as §1
[19] = tested on: HCT-116; assay: Cell cycle arrest in human HCT116 cells assessed as accumulation at G2/M phase; type: functional, cell-based
Summary of the method: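 Cells treated for 16 h, fixed in 70% ethanol at -20 °C, RNase-treated and stained with propidium iodide (50 µg/mL). DNA content measured by flow cytometry to score G2/M accumulation. EC50 derived.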

[20] = tested on: T-24; assay: Induction of H3 histone acetylation in human T24 cells relative to MS275; type: functional, cell-based
Summary of the method: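 Histones were acid-extracted (H2SO4, then acetone precipitation) from treated cells. In the ELISA, 2 µg of histones went onto anti-histone-coated plates and were probed with anti-acetyl-H3 (1:1000). Signal was normalized to total H3 measured on 0.5 µg with anti-H3.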

[21] = Tmax in CD1 mouse at 2.5 to 15 mg/kg, po; type: ADME, organism-based; parameters: dose 2.5-15 mg/kg, route oral; details: in vivo; summary of the method: as §1
[22] = Half life in CD1 mouse at 2.5 to 15 mg/kg, iv; type: ADME, organism-based; parameters: dose 2.5-15 mg/kg, route intravenous; details: in vivo; summary of the method: as §1
[23] = tested on: A549; assay: Antiproliferative activity against human A549 cells after 72 hrs by MTT assay; details: A549, 72 h
[24] = Volume of distribution at steady state in Beagle dog at 10 mg/kg, iv and 7 to 30 mg/kg, po; type: ADME, organism-based, Canis lupus familiaris; details: in vivo, read-out: Vdss; summary of the method: as §1
[25] = tested on: DU-145; assay: Antitumor activity against human DU145 cells xenografted in CD1 nude mouse at 40 mg/kg/day, po; type: functional; details: read-out: TGI; summary of the method: as §2
[26] = tested on: HMEC; assay: Antiproliferative activity against HMEC after 72 hrs by MTT assay; type: functional, cell-based; details: Homo sapiens; summary of the method: as §3
[27] = Half life in Sprague-Dawley rat at 2.5 to 5 mg/kg, iv; type: ADME, organism-based; parameters: dose 2.5-5 mg/kg, route intravenous; details: in vivo; summary of the method: as §1
[28] = tested on: Canis familiaris; assay: Cmax in Beagle dog at 7 to 30 mg/kg, po; type: ADME, organism-based, Canis lupus familiaris; parameters: dose 7-30 mg/kg, route oral; details: in vivo; summary of the method: as §1
[29] = tested on: DU-145; assay: Antitumor activity against human DU145 cells xenografted in CD1 nude mouse at 70 mg/kg/day, po; type: functional; details: read-out: TGI; summary of the method: as §2
[30] = tested on: A549; assay: Antitumor activity against human A549 cells xenografted in CD1 nude mouse at 40 mg/kg/day, po; type: functional; details: read-out: TGI; summary of the method: as §2
[31] = Volume of distribution at steady state in Sprague-Dawley rat at 2.5 to 5 mg/kg, iv and 2.5 to 50 mg/kg, po; type: ADME, organism-based; details: in vivo, read-out: Vdss; summary of the method: as §1
[32] = tested on: A-431; assay: Antitumor activity against human A431 cells xenografted in CD1 nude mouse at 90 mg/kg/day, po; type: functional; details: read-out: TGI; summary of the method: as §2
[33] = tested on: SW48; assay: Antitumor activity against human SW48 cells xenografted in CD1 nude mouse at 60 mg/kg/day, po; type: functional; details: read-out: TGI; summary of the method: as §2
[34] = tested on: SW48; assay: Antitumor activity against human SW48 cells xenografted in CD1 nude mouse at 120 mg/kg/day, po; type: functional; details: read-out: TGI; summary of the method: as §2
[35] = tested on: SW48; assay: Antitumor activity against human SW48 cells xenografted in CD1 nude mouse at 90 mg/kg/day, po; type: functional; details: read-out: TGI; summary of the method: as §2
[36] = tested on: HCT-116; assay: Induction of apoptosis in HCT116 cells at 1 uM; type: functional, cell-based; details: Homo sapiens
Summary of the method: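 Apoptosis was measured in HCT116 cells with a cell-death detection ELISA (nucleosome release), read at 405 nm with a 490 nm reference. Scored positive/negative at 1 µM.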

## Nc1ccccc1NC(=O)c1ccc(CNc2nccc(-c3cccnc3)n2)cc1 [MOCETINOSTAT]
[1]
  half-life: 78 min
[2]
  clearance: 33.3 mL/min/kg
[3]
  EC50: 450 nM
[4]
  IC50: 590 nM
[5]
  IC50: 290 nM
[6]
  Tmax: 35.4 min
[7]
  bioavailability: 1%
[8]
  clearance: 28.3 mL/min/kg
[9]
  Cmax normalised: 0.3 µM/mg/kg
[10]
  bioavailability: 47%
[11]
  inhibition in vivo at 60 mg/kg/day: 30%
[12]
  IC50: 670 nM
[13]
  inhibition in vivo at 80 mg/kg: 82%
[14]
  Vdss: 0.35 L/kg
[15]
  inhibition in vivo at 60 mg/kg/day: 73%
[16]
  Cmax normalised: 0.086 µM/mg/kg
[17]
  bioavailability: 12%
[18]
  Tmax: 17.4 min
[19]
  EC50: < 1000 nM
[20]
  EC50: 1380 nM
[21]
  Tmax: 15 min
[22]
  half-life: 36 min
[23]
  IC50: 900 nM
[24]
  Vd: 0.8 L/kg
[25]
  inhibition in vivo at 40 mg/kg/day: 4%
[26]
  IC50: 20000 nM
[27]
  half-life: 42 min
[28]
  Cmax normalised: 0.0029 µM/mg/kg
[29]
  inhibition in vivo at 70 mg/kg/day: 47%
[30]
  inhibition in vivo at 40 mg/kg/day: 56%
[31]
  Vd: 0.91 L/kg
[32]
  inhibition in vivo at 90 mg/kg/day: 64%

## Nc1ccccc1NC(=O)c1ccc(CNc2nccc(-c3cccnc3)n2)cc1 [MOCETINOSTAT DIHYDROBROMIDE]
[33]
  inhibition in vivo at 60 mg/kg/day: 64%
[34]
  inhibition in vivo at 120 mg/kg/day: 93%
[35]
  inhibition in vivo at 90 mg/kg/day: 70%

## Nc1ccccc1NC(=O)c1ccc(CNc2nccc(-c3cccnc3)n2)cc1
[36]
  Activity: Active
